Reference: publication PMC11310838 (RSC Advances, 2024)
Like-named read-outs stand apart in the source and are kept apart here.

How the values were obtained:
HEPG2 cell line = assay: Sulforhodamine B; assay type: cell-based, human; settings: for inhibition at 100 µM: read-out: Percentage of cell growth inhibition at [100 μM] HEPG2; for IC50: read-out: IC50 (μM) ± SD HEPG2
Outline: (§1)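 Carcinoma lines came from the National Cancer Institute, Cairo, and were grown as monolayers in DMEM with 10% FBS and 1% penicillin–streptomycin. Final DMSO was ≤0.1% (v/v). Cells were treated for 48 h either at a single 100 μM dose (% growth inhibition) or at 0, 6.25, 12.5, 25 and 50 μM. SRB staining was read at 570 nm as % viability. IC50 came from dose–response curve fitting.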

MCF7 cell line = assay: Sulforhodamine B; assay type: cell-based, human; settings: for inhibition at 100 µM: read-out: Percentage of cell growth inhibition at [100 μM] MCF7; for IC50: read-out: IC50 (μM) ± SD MCF7
Outline: as §1

HCT116 cell line = assay: Sulforhodamine B; assay type: cell-based, human; settings: for inhibition at 100 µM: read-out: Percentage of cell growth inhibition at [100 μM] HCT116
Outline: as §1

[1] = system: HDF cell line (Human Dermal Fibroblasts); assay: Sulforhodamine B; assay type: cell-based; settings: 48 h; for inhibition at 100 µM: Homo sapiens, HDF, read-out: Percentage of cell growth inhibition at [100 μM] HDF
Outline: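 Normal human dermal fibroblasts came from the National Cancer Institute, Cairo. Final DMSO was ≤0.1% (v/v). Cells were exposed to the test compound at a single 100 μM dose for 48 h. Growth inhibition was measured by the sulforhodamine-B method, with absorbance read at 570 nm and expressed as percentage of cell viability.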

[2] = system: cancer cell lines (HCT116, HEPG2, MCF7); assay: SRB single-dose screen, summary over cancer cell lines; assay type: cell-based; settings: Homo sapiens, 48 h, read-out: percentage of cell growth inhibition on the cancer cell lines
Outline: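 Human carcinoma lines grown as monolayers in DMEM with 10% FBS and 1% penicillin–streptomycin. Each test compound was applied once at 100 μM for 48 h, with final DMSO at most 0.1% (v/v) in control and treated wells. Growth was measured by sulforhodamine-B staining, with OD read at 570 nm. Percentage growth inhibition was calculated from viability relative to the untreated control.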

[3] = Homo sapiens, HCT-116, 48 h, read-out: IC50 (μM) ± SD HCT116, 48 h treatment, SRB
[4] = single dose 100 μM, 48 h, SRB, mean ± SD

| SMILES | inhibition at 100 µM (HEPG2 cell line; Homo sapiens, HepG2, 48 h) [%] | inhibition at 100 µM (MCF7 cell line; Homo sapiens, MCF7, 48 h) [%] | inhibition at 100 µM (HCT116 cell line; Homo sapiens, HCT-116, 48 h) [%] | inhibition at 100 µM [1] [%] | also measured |
| --- | --- | --- | --- | --- | --- |
| NC(=S)NN=Cc1ccc(OCC(=O)N2CCN(C(=O)COc3ccc(C=NNC(N)=S)cc3)CC2)cc1 [Compound 7a, 1,1′-(Piperazine-1,4-diyl)bis(2-(4-(2-carbamothioylhydrazono)methylphenoxy)ethanone)] | 83.3 ± 7.47 | 85.3 ± 5.2 | 86.2 ± 5.33 | 45.1 ± 30.1 |  |
| Cc1nc(NN=Cc2ccc(OCC(=O)N3CCN(C(=O)COc4ccc(C=NNc5nc(C)c(N=Nc6ccc(F)cc6)s5)cc4)CC3)cc2)sc1N=Nc1ccc(F)cc1 [Compound 9c, 1,1′-(Piperazine-1,4-diyl)bis(2-(4-(((4-methyl-5-(4-fluorophenylazo)thiazol-2-yl)hydrazono)-methyl)phenoxy)ethanone)] | 77.2 ± 3.1 | 90.3 ± 1.3 | 87.2 ± 4.53 | 67.7 ± 11.5 |  |
| Cc1nc(NN=Cc2ccc(OCC(=O)N3CCN(C(=O)COc4ccc(C=NNc5nc(C)c(N=Nc6ccc(Cl)cc6)s5)cc4)CC3)cc2)sc1N=Nc1ccc(Cl)cc1 [Compound 9d, 1,1′-(Piperazine-1,4-diyl)bis(2-(4-(((4-methyl-5-(4-chlorophenylazo)thiazol-2-yl)hydrazono)-methyl)phenoxy)ethanone)] | 73.1 ± 5.28 | 90.5 ± 1.99 | 89.1 ± 2.04 | 57.7 ± 18 |  |
| Cc1nc(NN=Cc2ccc(OCC(=O)N3CCN(C(=O)COc4ccc(C=NNc5nc(C)c(N=Nc6ccc([N+](=O)[O-])cc6)s5)cc4)CC3)cc2)sc1N=Nc1ccc([N+](=O)[O-])cc1 [Compound 9e, 1,1′-(Piperazine-1,4-diyl)bis(2-(4-(((4-methyl-5-(4-nitrophenylazo)thiazol-2-yl)hydrazono)methyl)-phenoxy)ethanone)] | 77.5 ± 7.73 | 84.6 ± 2.02 | 86.8 ± 2.09 | 18.6 ± 32.1 | IC50 (HEPG2 cell line; Homo sapiens, HepG2, 48 h): 32.2 ± 4.5 µM; IC50 (MCF7 cell line; Homo sapiens, MCF7, 48 h): 22 ± 4.5 µM; IC50 (HCT116 cell line; [3]): 20.4 ± 3.4 µM; inhibition at 100 µM [2]: > 80% |
| Cc1ccc(N=Nc2sc(NN=Cc3ccccc3OCC(=O)N3CCN(C(=O)COc4ccccc4C=NNc4nc(C)c(N=Nc5ccc(C)cc5)s4)CC3)nc2C)cc1 [Compound 9f, 1,1′-(Piperazine-1,4-diyl)bis(2-(2-(((4-methyl-5-(4-tolylazo)thiazol-2-yl)hydrazono)methyl)-phenoxy)ethanone)] | 93.5 ± 2.07 | 85.5 ± 2.11 | 85.4 ± 6.41 | 78.3 ± 3.64 |  |
| Cc1nc(NN=Cc2ccccc2OCC(=O)N2CCN(C(=O)COc3ccccc3C=NNc3nc(C)c(N=Nc4ccc(F)cc4)s3)CC2)sc1N=Nc1ccc(F)cc1 [Compound 9g, 1,1′-(Piperazine-1,4-diyl)bis(2-(2-(((4-methyl-5-(4-fluorophenylazo)thiazol-2-yl)hydrazono)-methyl)phenoxy)ethanone)] | 91.8 ± 3.29 | 88.7 ± 4.11 | 80.6 ± 7.04 | 71.1 ± 21.6 |  |
| Cc1nc(NN=Cc2ccccc2OCC(=O)N2CCN(C(=O)COc3ccccc3C=NNc3nc(C)c(N=Nc4ccc(Cl)cc4)s3)CC2)sc1N=Nc1ccc(Cl)cc1 [Compound 9h, 1,1′-(Piperazine-1,4-diyl)bis(2-(2-(((4-methyl-5-(4-chlorophenylazo)thiazol-2-yl)hydrazono)-methyl)phenoxy)ethanone)] | 84 ± 3.07 | 81 ± 7.44 | 77.7 ± 8.59 | 56 ± 23.6 |  |
| Cc1nc(NN=Cc2ccccc2OCC(=O)N2CCN(C(=O)COc3ccccc3C=NNc3nc(C)c(N=Nc4ccc([N+](=O)[O-])cc4)s3)CC2)sc1N=Nc1ccc([N+](=O)[O-])cc1 [Compound 9j, 1,1′-(Piperazine-1,4-diyl)bis(2-(2-(((4-methyl-5-(4-nitrophenylazo)thiazol-2-yl)hydrazono)-methyl)phenoxy)ethanone)] | 83.1 ± 7.22 | 71.4 ± 20.5 | 87.7 ± 4.3 | 12 ± 6.04 |  |
| O=C(COc1ccc(C=NN=c2sc(-c3ccccc3)nn2-c2ccccc2)cc1)N1CCN(C(=O)COc2ccc(C=NN=c3sc(-c4ccccc4)nn3-c3ccccc3)cc2)CC1 [Compound 13a, 1,1′-(Piperazine-1,4-diyl)bis(2-(4-(((3,5-diphenyl-1,3,4-thiadiazol-2(3H)-ylidene)hydrazono)-methyl)phenoxy)ethanone)] | 71.4 ± 4.92 | 88.2 ± 1.88 | 78.1 ± 5.78 | 52.5 ± 14.8 |  |
| O=C(COc1ccc(C=NN=c2sc(-c3ccc(Cl)cc3)nn2-c2ccccc2)cc1)N1CCN(C(=O)COc2ccc(C=NN=c3sc(-c4ccc(Cl)cc4)nn3-c3ccccc3)cc2)CC1 [Compound 13b, 1,1′-(Piperazine-1,4-diyl)bis(2-(4-(((5-(4-chlorophenyl)-3-phenyl-1,3,4-thiadiazol-2(3H)-ylidene)-hydrazono)methyl)phenoxy)ethanone)] | 85.1 ± 3.16 | 90.8 ± 1.39 | 89.3 ± 2.83 | 79.2 ± 3.71 | IC50 (HEPG2 cell line; Homo sapiens, HepG2, 48 h): 24.5 ± 4 µM; IC50 (MCF7 cell line; Homo sapiens, MCF7, 48 h): 19.4 ± 3 µM; IC50 (HCT116 cell line; [3]): 18.4 ± 4 µM; inhibition at 100 µM [2]: > 80% |
| O=C(COc1ccccc1C=NN=c1sc(-c2ccccc2)nn1-c1ccccc1)N1CCN(C(=O)COc2ccccc2C=NN=c2sc(-c3ccccc3)nn2-c2ccccc2)CC1 [Compound 13c, 1,1′-(Piperazine-1,4-diyl)bis(2-(2-(((3,5-diphenyl-1,3,4-thiadiazol-2(3H)-ylidene)hydrazono)-methyl)phenoxy)ethanone)] | 68.8 ± 12.7 | 86.2 ± 1.83 | 76.4 ± 5.38 | 60.8 ± 3.09 |  |
| O=C(COc1ccccc1C=NN=c1sc(-c2ccc(Cl)cc2)nn1-c1ccccc1)N1CCN(C(=O)COc2ccccc2C=NN=c2sc(-c3ccc(Cl)cc3)nn2-c2ccccc2)CC1 [Compound 13d, 1,1′-(Piperazine-1,4-diyl)bis(2-(2-(((5-(4-chlorophenyl)-3-phenyl-1,3,4-thiadiazol-2(3H)-ylidene)-hydrazono)methyl)phenoxy)ethanone)] | 80 ± 3.39 | 86.4 ± 2.56 | 88.9 ± 1.38 | 64 ± 10.8 |  |
| O=C(COc1ccc(C=NN=c2[nH]c(-c3ccccc3)cs2)cc1)N1CCN(C(=O)COc2ccc(C=NN=c3[nH]c(-c4ccccc4)cs3)cc2)CC1 [Compound 15a, 1,1′-(Piperazine-1,4-diyl)bis(2-(4-(((4-phenylthiazol-2(3H)-ylidene)hydrazineylidene)methyl)-phenoxy)ethanone)] | 67.9 ± 7.03 | 87.3 ± 1.63 | 78.1 ± 6.5 | 50.2 ± 21.5 |  |
| COc1ccc(-c2csc(=NN=Cc3ccc(OCC(=O)N4CCN(C(=O)COc5ccc(C=NN=c6[nH]c(-c7ccc(OC)cc7)cs6)cc5)CC4)cc3)[nH]2)cc1 [Compound 15b, 1,1′-(Piperazine-1,4-diyl)bis(2-(4-(((4-(4-methoxyphenyl)thiazol-2(3H)-ylidene)hydrazineylidene)-methyl)phenoxy)ethanone)] | 83.4 ± 9.48 | 50.6 ± 10.2 | 21.8 ± 16.5 | 48 ± 48.5 |  |
| O=C(COc1ccc(C=NN=c2[nH]c(-c3cc4ccccc4oc3=O)cs2)cc1)N1CCN(C(=O)COc2ccc(C=NN=c3[nH]c(-c4cc5ccccc5oc4=O)cs3)cc2)CC1 [Compound 15e, 1,1′-(Piperazine-1,4-diyl)bis(2-(4-(((4-(coumarin-3-yl)thiazol-2(3H)-ylidene)hydrazineylidene)-methyl)phenoxy)ethanone)] | 74.4 ± 4.88 | 68.4 ± 7.33 | 73.9 ± 4.08 | 68.1 ± 10.1 |  |
| O=C(COc1ccccc1C=NN=c1[nH]c(-c2cc3ccccc3oc2=O)cs1)N1CCN(C(=O)COc2ccccc2C=NN=c2[nH]c(-c3cc4ccccc4oc3=O)cs2)CC1 [Compound 15h, 1,1′-(Piperazine-1,4-diyl)bis(2-(2-(((4-(coumarin-3-yl)thiazol-2(3H)-ylidene)hydrazineylidene)-methyl)phenoxy)ethanone)] | 70.1 ± 8.68 | 46.7 ± 11.3 | 36.4 ± 13.8 | 44 ± 51.5 |  |
| COc1cccc2c1C(=O)c1c(O)c3c(c(O)c1C2=O)C[C@@](O)(C(=O)CO)C[C@@H]3O[C@H]1C[C@H](N)[C@H](O)[C@H](C)O1 [DOX, reference compound] |  |  |  |  | IC50 (HEPG2 cell line; 48 h treatment, SRB): 8.42 ± 1.7 µM; Percentage of cell growth inhibition at [100 μM] HEPG2 (HEPG2 cell line; [4]): 89.09 ± 0.63%; IC50 (MCF7 cell line; 48 h treatment, SRB): 7.59 ± 1.4 µM; Percentage of cell growth inhibition at [100 μM] MCF7 (MCF7 cell line; [4]): 86.37 ± 1.82%; IC50 (HCT116 cell line; read-out: IC50 (μM) ± SD HCT116, 48 h treatment, SRB): 7.7 ± 1.5 µM; Percentage of cell growth inhibition at [100 μM] HCT116 (HCT116 cell line; [4]): 82.77 ± 2.98%; Percentage of cell growth inhibition at [100 μM] HDF ([1]; single dose 100 μM, SRB, normal cells, mean ± SD): 30.53 ± 9.75% |
